Measured values from ChEMBL document CHEMBL1139865 (J Med Chem, 2007).
Each block holds one molecule with its values, some of them ahead of it. Calls of active or inactive are those of the source. The calls are words filed in the database; no cut-off is given here.

Assays:
in vitro [1] = details: human
in vitro [2] = details: rat
[3] = Half life in monkey at 1.1 mg/kg, iv; format: ADME, organism-based, Macaca mulatta; parameters: dose 1.1 mg/kg, route intravenous; details: rhesus monkey, in vivo
Summary of the method: (§1)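 Monkey PK study using the benzoate salt, dosed at 1.1 mg/kg iv or 10 mg/kg orally. Plasma drug concentrations and plasma DPP-4 inhibition were measured. Parameters derived were iv and oral half-lives, oral AUC, CL, Vdss and F (%).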

[4] = Half life in monkey at 10 mg/kg, po; format: ADME, organism-based, Macaca mulatta; parameters: dose 10 mg/kg, route oral; details: rhesus monkey, in vivo
Summary of the method: as §1

[5] = AUC in monkey at 10 mg/kg, po; format: ADME, organism-based, Macaca mulatta; parameters: dose 10 mg/kg, route oral; details: rhesus monkey, plasma
Summary of the method: as §1

[6] = Clearance in monkey at 1.1 mg/kg, iv and 10 mg/kg, po; format: ADME, organism-based, Macaca mulatta; details: rhesus monkey, in vivo
Summary of the method: as §1

[7] = Volume of distribution at steady state in monkey at 1.1 mg/kg, iv and 10 mg/kg, po; format: ADME, organism-based, Macaca mulatta; details: rhesus monkey, in vivo, read-out: Vdss
Summary of the method: as §1

[8] = Bioavailability in monkey at 1.1 mg/kg, iv and 10 mg/kg, po; format: ADME, organism-based, Macaca mulatta; details: rhesus monkey, in vivo
Summary of the method: as §1

[9] = Half life in dog at 1 mg/kg, iv; format: ADME, organism-based, Canis lupus familiaris; parameters: dose 1 mg/kg, route intravenous; details: in vivo
Summary of the method: (§2)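 Dog PK study using the HCl salt, dosed at 1 mg/kg iv or 3 mg/kg orally. Plasma drug levels were followed, and plasma DPP-4 activity was tracked alongside them.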

[10] = Half life in dog at 3 mg/kg, po; format: ADME, organism-based, Canis lupus familiaris; parameters: dose 3 mg/kg, route oral; details: in vivo
Summary of the method: as §2

[11] = AUC in dog at 3 mg/kg, po; format: ADME, organism-based, Canis lupus familiaris; parameters: dose 3 mg/kg, route oral; details: plasma
Summary of the method: as §2

[12] = Clearance in dog at 1 mg/kg, iv and 3 mg/kg, po; format: ADME, organism-based, Canis lupus familiaris; details: in vivo
Summary of the method: as §2

[13] = Volume of distribution at steady state in dog at 1 mg/kg, iv and 3 mg/kg, po; format: ADME, organism-based, Canis lupus familiaris; details: in vivo, read-out: Vdss
Summary of the method: as §2

[14] = Bioavailability in dog at 1 mg/kg, iv and 3 mg/kg, po; format: ADME, organism-based, Canis lupus familiaris; details: in vivo
Summary of the method: as §2

Mus musculus = species on record: Mus musculus; assay: Reduction in glucose excursion in mouse after oral glucose tolerance test; format: functional, organism-based
[15] = Half life in rat at 1 mg/kg, iv; format: ADME, organism-based; parameters: dose 1 mg/kg, route intravenous; details: in vivo
Summary of the method: (§3)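 Rat PK study using the TFA salt. A single iv dose (1 mg/kg) and a separate oral dose (10 mg/kg) were given. Half-life was derived for each route, and CL and Vdss for the iv route. F (%) was calculated from the oral and iv exposure.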

[16] = Half life in rat at 10 mg/kg, po; format: ADME, organism-based; parameters: dose 10 mg/kg, route oral; details: in vivo
Summary of the method: as §3

[17] = AUC in rat at 10 mg/kg, po; format: ADME, organism-based; parameters: dose 10 mg/kg, route oral; details: plasma
Summary of the method: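 Rat pharmacokinetics with the test article given as the TFA salt: 1 mg/kg iv and 10 mg/kg oral. Oral AUC comes from plasma concentrations after oral dosing. Half-lives, clearance, Vdss and oral bioavailability are derived from the same iv/oral pair.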

[18] = Clearance in rat at 1 mg/kg, iv and 10 mg/kg, po; format: ADME, organism-based; details: in vivo
Summary of the method: as §3

[19] = Volume of distribution at steady state in rat at 1 mg/kg, iv and 10 mg/kg, po; format: ADME, organism-based; details: in vivo, read-out: Vdss
Summary of the method: as §3

Rattus norvegicus [20] = species on record: Rattus norvegicus; assay: Improvement in glucose tolerance in Wistar fatty rat; format: functional, organism-based
Summary of the method: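 Glucose tolerance test in female Wistar fatty rats given the benzoate salt, with doses normalized to free base. Read-outs after an oral glucose load were plasma glucose, the baseline (0 min)-adjusted glucose AUC0–60min, and plasma immunoreactive insulin, including the level at 10 min. Data are mean and SD (n = 6), compared with control by one-tailed Williams'/Shirley-Williams' tests.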

Rattus norvegicus [21] = species on record: Rattus norvegicus; assay: Increase in plasma insulin level in Wistar fatty rat; format: functional, organism-based
Summary of the method: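 Female Wistar fatty rats given a benzoate salt, with doses expressed as free base, then an oral glucose load. Plasma immunoreactive insulin read 10 min after the glucose load. Mean and SD, n = 6. Compared with control by one-tailed Williams' or Shirley-Williams' test, p ≤ 0.025.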

half-life at 1 µM (in vitro [1]; liver microsomes): 1.88 h
half-life at 1 µM (in vitro [2]; liver microsomes): 0.567 h
SMILES: N#Cc1ccccc1Cn1c(N2CCC[C@@H](N)C2)nc2ccc(Br)cc2c1=O

half-life at 1 µM (in vitro [1]; liver microsomes): > 3.33 h
half-life at 1 µM (in vitro [2]; liver microsomes): 0.667 h
SMILES: N#Cc1ccccc1Cn1c(N2CCC[C@@H](N)C2)nc2ccc(Cl)cc2c1=O

half-life at 1 µM (in vitro [1]; liver microsomes): 2.27 h
half-life at 1 µM (in vitro [2]; liver microsomes): 0.583 h
SMILES: COc1cc2c(=O)n(Cc3ccccc3C#N)c(N3CCC[C@@H](N)C3)nc2cc1F

half-life at 1 µM (in vitro [1]; liver microsomes): 1.37 h
half-life at 1 µM (in vitro [2]; liver microsomes): 0.167 h
SMILES: COc1ccc2nc(N3CCC[C@@H](N)C3)n(Cc3ccccc3C#N)c(=O)c2c1

half-life at 1 µM (in vitro [1]; microsomes): 1.07 h
half-life at 1 µM (in vitro [2]; microsomes): 0.283 h
SMILES: N#Cc1ccccc1Cn1c(N2CCC[C@@H](N)C2)nc2c(Cl)cc(Cl)cc2c1=O

half-life at 1 µM (in vitro [1]; liver microsomes): > 3.33 h
half-life at 1 µM (in vitro [2]; liver microsomes): 0.517 h
SMILES: N#Cc1ccccc1Cn1c(N2CCC[C@@H](N)C2)nc2ccc(F)cc2c1=O [listing 2 of 2 here]

half-life at 1 µM (in vitro [1]; liver microsomes): 2.43 h
half-life at 1 µM (in vitro [2]; liver microsomes): 1.78 h
SMILES: COc1cc2nc(N3CCC[C@@H](N)C3)n(Cc3ccccc3C#N)c(=O)c2cc1OC

half-life at 1 µM (in vitro [1]; microsomes): > 3.33 h
half-life at 1 µM (in vitro [2]; microsomes): 0.0417 h
SMILES: N#Cc1ccccc1Cn1c(N2CCC[C@@H](N)C2)nc2ccccc2c1=O

The remaining lines, values behind:

SMILES: N#Cc1ccccc1Cn1c(N2CCC[C@@H](N)C2)nc2cccc(F)c2c1=O
half-life at 1 µM (in vitro [1]; microsomes): 2.08 h
half-life at 1 µM (in vitro [2]; microsomes): 0.03 h

SMILES: Cn1c(=O)cc(N2CCC[C@@H](N)C2)n(Cc2ccccc2C#N)c1=O.O=C(O)c1ccccc1 [ALOGLIPTIN BENZOATE]
half-life [3]: 5.74 h
half-life [4]: 5.66 h
AUC [5]: 16600 ng·h/mL
clearance [6]: 8.81 mL/min/kg
Vd [7]: 2.6 L/kg
bioavailability [8]: 87%

SMILES: Cl.Cn1c(=O)cc(N2CCC[C@@H](N)C2)n(Cc2ccccc2C#N)c1=O
half-life [9]: 2.93 h
half-life [10]: 3.04 h
AUC [11]: 1610 ng·h/mL
clearance [12]: 23 mL/min/kg
Vd [13]: 3.51 L/kg
bioavailability [14]: 68%

SMILES: N#Cc1ccccc1Cn1c(N2CCC[C@@H](N)C2)nc2ccc(F)cc2c1=O [listing 1 of 2 here]
Activity (Mus musculus): Active

SMILES: N#Cc1ccccc1Cn1c(N2CCC[C@@H](N)C2)nc2ccc(F)cc2c1=O.O=C(O)C(F)(F)F
half-life [15]: 2.6 h
half-life [16]: 2.43 h
AUC [17]: 7560 ng·h/mL
clearance [18]: 20.6 mL/min/kg
Vd [19]: 2.87 L/kg

SMILES: N#Cc1ccccc1Cn1c(N2CCCC(N)C2)nc2c(Cl)cccc2c1=O (configuration not stated)
half-life at 1 µM (in vitro [1]; liver microsomes): 1.33 h
half-life at 1 µM (in vitro [2]; liver microsomes): 0.0617 h

SMILES: N#Cc1ccccc1Cn1c(N2CCC[C@@H](N)C2)nc2cc(N3CCOCC3)c(F)cc2c1=O
half-life at 1 µM (in vitro [1]; liver microsomes): 0.55 h
half-life at 1 µM (in vitro [2]; liver microsomes): 0.102 h

SMILES: Cn1c(=O)cc(N2CCC[C@@H](N)C2)n(Cc2ccccc2C#N)c1=O
Activity (Rattus norvegicus [20]): Dose-dependent effect
Activity (Rattus norvegicus [21]): Active
